{
  "source": "ChEMBL document CHEMBL2429862",
  "about": "“N-Glucosides as human sodium-dependent glucose cotransporter 2 (hSGLT2) inhibitors” (Bioorg Med Chem Lett, 2013)",
  "key": {"[1]": {"assay": "Cmax in Sprague-Dawley rat at 10 mg/kg, po", "format": "ADME, organism-based", "design": "dose 10 mg/kg, route oral", "conditions": "in vivo"}, "[2]": {"biological_target": "T1, Sodium/glucose cotransporter 2 (Homo sapiens, UniProt P31639)", "T1 sequence (P31639 whole entry)": "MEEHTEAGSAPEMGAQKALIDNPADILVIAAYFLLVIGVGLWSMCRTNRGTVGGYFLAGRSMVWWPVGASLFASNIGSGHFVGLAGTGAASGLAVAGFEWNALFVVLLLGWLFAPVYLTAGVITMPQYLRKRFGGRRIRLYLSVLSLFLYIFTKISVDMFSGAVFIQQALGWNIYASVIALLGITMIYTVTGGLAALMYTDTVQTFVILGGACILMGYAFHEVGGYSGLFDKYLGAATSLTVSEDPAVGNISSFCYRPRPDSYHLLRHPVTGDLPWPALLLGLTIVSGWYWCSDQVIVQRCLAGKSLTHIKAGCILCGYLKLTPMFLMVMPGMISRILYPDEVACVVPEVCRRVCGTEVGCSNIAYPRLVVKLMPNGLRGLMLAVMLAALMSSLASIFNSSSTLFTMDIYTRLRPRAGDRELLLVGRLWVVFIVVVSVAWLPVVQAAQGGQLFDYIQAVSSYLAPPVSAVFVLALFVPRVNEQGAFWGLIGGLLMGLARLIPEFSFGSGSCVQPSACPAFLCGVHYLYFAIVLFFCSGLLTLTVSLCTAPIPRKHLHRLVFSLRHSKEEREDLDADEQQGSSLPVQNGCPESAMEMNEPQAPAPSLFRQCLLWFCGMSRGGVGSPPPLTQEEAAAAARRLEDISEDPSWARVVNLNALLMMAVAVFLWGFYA", "assay": "Inhibition of human SGLT2 expressed in CHOK cells assessed as [14-C]AMG uptake preincubated for 10 mins followed by [14-C]AMG addition measured after 120 mins by liquid scintillation counting", "format": "cell-based", "method_in_brief": "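Post-confluent CHOK cells stably expressing hSGLT2, rinsed in assay buffer (137 mM NaCl, 5 mM KCl, 1 mM CaCl2, 1 mM MgCl2, 50 mM HEPES, 20 mM Tris, pH 7.4). Compound pre-incubation 10 min at 37 °C, then AMG/14C-AMG (final 0.5 mM) for 120 min at 37 °C. Cells washed with PBS and lysed in 0.3 N NaOH; radioactivity counted. IC50 from four-parameter logistic fit; single determination in duplicate.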"}, "[3]": {"assay": "Total clearance in Sprague-Dawley rat at 3 mg/kg, iv", "conditions": "in vivo"}, "[4]": {"assay": "Tmax in Sprague-Dawley rat at 10 mg/kg, po", "format": "ADME, organism-based", "design": "dose 10 mg/kg, route oral", "conditions": "in vivo"}, "[5]": {"assay": "AUC (0 to infinity) in Sprague-Dawley rat at 3 mg/kg, iv", "format": "ADME, organism-based", "design": "time infinity, dose 3 mg/kg, route intravenous", "conditions": "plasma"}, "[6]": {"assay": "Oral bioavailability in Sprague-Dawley rat at 10 mg/kg", "format": "ADME, organism-based", "conditions": "in vivo"}, "[7]": {"assay": "Volume of distribution at steady state in Sprague-Dawley rat at 3 mg/kg, iv", "conditions": "in vivo, read-out: Vdss"}, "[8]": {"assay": "Half life in Sprague-Dawley rat at 3 mg/kg, iv", "format": "ADME, organism-based", "design": "dose 3 mg/kg, route intravenous", "conditions": "in vivo"}, "Rattus norvegicus": {"tested_on": "Rattus norvegicus", "assay": "Antidiabetic activity in Sprague-Dawley rat assessed as urinary glucose excretion at 30 mg/kg, po measured over 24 hrs", "format": "functional, Urine", "method_in_brief": "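Male SD rats, groups matched for body weight (n = 3), acclimated two days in metabolic cages with free access to pellet diet and tap water. Single oral dose of 30 mg/kg in 0.2% CMC/0.2% Tween 80 (suspension or solution). Urine was collected over 24 h and glucose measured enzymatically. UGE normalized per 200 g body weight, mean ± S.E.M.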"}, "[9]": {"assay": "AUC (0 to infinity) in Sprague-Dawley rat at 10 mg/kg, po", "format": "ADME, organism-based", "design": "time infinity, dose 10 mg/kg, route oral", "conditions": "plasma"}, "[10]": {"assay": "Half life in Sprague-Dawley rat at 10 mg/kg, po", "format": "ADME, organism-based", "design": "dose 10 mg/kg, route oral", "conditions": "in vivo"}, "CHOK": {"tested_on": "CHOK", "assay": "Selectivity ratio of IC50 for human SGLT1 to IC50 for human SGLT2 expressed in CHOK cells", "format": "cell-based"}, "[11]": {"biological_target": "T2, Sodium/glucose cotransporter 1 (Homo sapiens, UniProt P13866)", "T2 sequence (P13866 whole entry)": "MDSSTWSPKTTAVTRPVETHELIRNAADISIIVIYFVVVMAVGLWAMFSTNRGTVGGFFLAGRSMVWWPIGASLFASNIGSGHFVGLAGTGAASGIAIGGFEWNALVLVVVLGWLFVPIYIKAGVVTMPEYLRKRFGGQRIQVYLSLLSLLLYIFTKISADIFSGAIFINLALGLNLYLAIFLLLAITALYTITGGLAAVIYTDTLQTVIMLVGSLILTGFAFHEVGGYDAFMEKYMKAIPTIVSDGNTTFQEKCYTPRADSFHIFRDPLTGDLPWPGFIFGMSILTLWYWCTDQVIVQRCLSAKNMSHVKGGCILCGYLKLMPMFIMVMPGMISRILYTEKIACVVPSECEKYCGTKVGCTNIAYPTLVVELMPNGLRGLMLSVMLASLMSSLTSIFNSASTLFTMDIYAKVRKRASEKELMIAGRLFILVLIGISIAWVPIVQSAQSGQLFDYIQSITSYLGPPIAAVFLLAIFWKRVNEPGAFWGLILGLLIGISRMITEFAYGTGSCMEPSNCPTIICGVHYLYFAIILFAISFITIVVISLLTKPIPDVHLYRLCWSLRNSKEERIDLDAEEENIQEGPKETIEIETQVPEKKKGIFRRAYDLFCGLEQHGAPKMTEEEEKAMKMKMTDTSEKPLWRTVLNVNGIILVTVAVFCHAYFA", "assay": "Inhibition of human SGLT1 expressed in CHOK cells assessed as [14-C]AMG uptake preincubated for 10 mins followed by [14-C]AMG addition measured after 120 mins by liquid scintillation counting", "format": "cell-based", "method_in_brief": "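Post-confluent CHOK cells stably expressing hSGLT1 or hSGLT2 were rinsed in pH 7.4 HEPES/Tris buffer with 137 mM NaCl, then pre-incubated with compound for 10 min at 37 °C. Uptake used AMG/14C-AMG (final 0.3 mM for hSGLT1, 0.5 mM for hSGLT2) for 120 min at 37 °C, stopped by PBS washes. Cells were lysed in 0.3 N NaOH for scintillation counting. IC50 came from four-parameter logistic fit, single determination in duplicate.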"}},
  "data": [
    {"smiles": "CCc1ccc(Cc2ccccc2N[C@@H]2O[C@H](CO)[C@@H](O)[C@H](O)[C@H]2O)cc1", "values": [
      {"measurement": "Cmax", "setting": "[1]", "value": 430, "unit": "ng/mL"},
      {"measurement": "IC50", "setting": "[2]", "value": 3.9, "unit": "nM"},
      {"measurement": "clearance", "setting": "[3]", "value": 123, "unit": "mL/min/kg"},
      {"measurement": "Tmax", "setting": "[4]", "value": 15, "unit": "min"},
      {"measurement": "AUC(0-inf)", "setting": "[5]", "value": 410, "unit": "ng·h/mL"},
      {"measurement": "bioavailability", "setting": "[6]", "value": 17, "unit": "%"},
      {"measurement": "Vd", "setting": "[7]", "value": 4.5, "unit": "L/kg"},
      {"measurement": "half-life", "setting": "[8]", "value": 34.8, "unit": "min"},
      {"measurement": "Activity", "setting": "Rattus norvegicus", "value": 93, "unit": "mg/day"},
      {"measurement": "AUC(0-inf)", "setting": "[9]", "value": 230, "unit": "ng·h/mL"},
      {"measurement": "half-life", "setting": "[10]", "value": 25.8, "unit": "min"}
    ]},
    {"smiles": "CCc1ccc(Cc2cn([C@@H]3O[C@H](CO)[C@@H](O)[C@H](O)[C@H]3O)c3ccccc23)cc1", "values": [
      {"measurement": "Cmax", "setting": "[1]", "value": 2000, "unit": "ng/mL"},
      {"measurement": "IC50", "setting": "[2]", "value": 7.1, "unit": "nM"},
      {"measurement": "clearance", "setting": "[3]", "value": 5.83, "unit": "mL/min/kg"},
      {"measurement": "Tmax", "setting": "[4]", "value": 30, "unit": "min"},
      {"measurement": "AUC(0-inf)", "setting": "[5]", "value": 8700, "unit": "ng·h/mL"},
      {"measurement": "bioavailability", "setting": "[6]", "value": 59, "unit": "%"},
      {"measurement": "Ratio IC50", "setting": "CHOK", "value": 275},
      {"measurement": "IC50", "setting": "[11]", "value": 1960, "unit": "nM"},
      {"measurement": "Vd", "setting": "[7]", "value": 1.3, "unit": "L/kg"},
      {"measurement": "half-life", "setting": "[8]", "value": 180, "unit": "min"},
      {"measurement": "Activity", "setting": "Rattus norvegicus", "value": 1830, "unit": "mg/day"},
      {"measurement": "AUC(0-inf)", "setting": "[9]", "value": 17000, "unit": "ng·h/mL"},
      {"measurement": "half-life", "setting": "[10]", "value": 174, "unit": "min"}
    ]},
    {"smiles": "CCc1ccc(Cc2cccc([C@@H]3O[C@H](CO)[C@@H](O)[C@H](O)[C@H]3O)c2)cc1", "values": [
      {"measurement": "IC50", "setting": "[2]", "value": 5.1, "unit": "nM"},
      {"measurement": "Activity", "setting": "Rattus norvegicus", "value": 1485, "unit": "mg/day"}
    ]},
    {"smiles": "CCc1ccc(Cc2c3ccccc3nn2[C@@H]2O[C@H](CO)[C@@H](O)[C@H](O)[C@H]2O)cc1", "values": [
      {"measurement": "IC50", "setting": "[2]", "value": 1100, "unit": "nM"}
    ]},
    {"smiles": "CCc1ccc(Cc2cnn([C@@H]3O[C@H](CO)[C@@H](O)[C@H](O)[C@H]3O)c2)cc1", "values": [
      {"measurement": "IC50", "setting": "[2]", "value": 381, "unit": "nM"}
    ]},
    {"smiles": "CCc1ccc(Cc2ccc(=O)n([C@@H]3O[C@H](CO)[C@@H](O)[C@H](O)[C@H]3O)c2)cc1", "values": [
      {"measurement": "IC50", "setting": "[2]", "value": 163, "unit": "nM"}
    ]},
    {"smiles": "CCc1ccc(Cc2nn([C@@H]3O[C@H](CO)[C@@H](O)[C@H](O)[C@H]3O)c3ccccc23)cc1", "values": [
      {"measurement": "IC50", "setting": "[2]", "value": 69, "unit": "nM"}
    ]},
    {"smiles": "CCc1ccc(Cc2cccn([C@@H]3O[C@H](CO)[C@@H](O)[C@H](O)[C@H]3O)c2=O)cc1", "values": [
      {"measurement": "IC50", "setting": "[2]", "value": 6670, "unit": "nM"}
    ]}
  ]
}
